Series [1] has as its target T1, Lysine-specific demethylase 6B (Homo sapiens, UniProt O15054). The experiment in a line: Inhibition of recombinant human JMJD3 expressed in baculovirus infected Sf9 cells at 25 uM using biotinylated histone H3 peptide as substrate incubated for 15 mins followed by substrate addition and measured after 60 mins by AlphaScreen assay relative to control. An outline of the steps: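 JMJD3 demethylase activity measured by AlphaScreen with compound at 25 μM; means ± SEM, n = 3.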

A short description of series [2]: Apparent permeability of the compound in pH 7.4 phosphate buffer solution at 0.5 mM incubated for 24 hrs under gentle shaking condition by HPLC-UV detector based PAMPA assay. It counts as ADME. An outline of the steps: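 Parallel artificial membrane permeability assay (PAMPA); apparent permeability (Papp) reported in cm/s.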
Series [3] has as its system A-375. As to the kind of experiment: Cell cycle arrest in human A375 cells assessed as accumulation at S phase at 20 uM incubated for 24 hrs by propidium iodide staining-based flow cytometry (reference value: 29.56%). It counts as functional. An outline of the steps: (§1)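 A375 melanoma cells exposed to compound at 1, 5, 10, 20, 40, 80 or 100 μM for 24 h. Cells were collected, fixed in iced 70% ethanol for 2 h and stained with propidium iodide. Cell-cycle distribution was read by flow cytometry, n = 3. […]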

For series [4], the system named is A-375. As to the kind of experiment: Cell cycle arrest in human A375 cells assessed as accumulation at G1 phase at 20 uM incubated for 24 hrs by propidium iodide staining-based flow cytometry (reference value: 59.63%). In kind it is functional. In outline:
as §1
(In general: A flow cytometer gives signals particle by particle.)

Series [5] has as its system A-375. As to the kind of experiment: Cell cycle arrest in human A375 cells assessed as accumulation at G1 phase at 100 uM incubated for 24 hrs by propidium iodide staining-based flow cytometry (reference value: 59.63%). In kind it is functional. An outline of the steps: as §1
The subject of series [6] is A-375. As to the kind of experiment: Cell cycle arrest in human A375 cells assessed as accumulation at G1 phase at 80 uM incubated for 24 hrs by propidium iodide staining-based flow cytometry (reference value: 59.63%). It counts as functional. An outline of the steps:
as §1

Series [7] has as its system A-375. As to the kind of experiment: Cell cycle arrest in human A375 cells assessed as accumulation at S phase at 80 uM incubated for 24 hrs by propidium iodide staining-based flow cytometry (reference value: 29.56%). In kind it is functional. In outline:
as §1

Series [8] concerns A-375. As to the kind of experiment: Cell cycle arrest in human A375 cells assessed as accumulation at G1 phase at 40 uM incubated for 24 hrs by propidium iodide staining-based flow cytometry (reference value: 59.63%). It counts as functional. In outline:
as §1

Series [9] relates to A-375. As to the kind of experiment: Cell cycle arrest in human A375 cells assessed as accumulation at S phase at 100 uM incubated for 24 hrs by propidium iodide staining-based flow cytometry (reference value: 29.56%). It counts as functional. An outline of the steps:
as §1

The target of series [10] is T1, Lysine-specific demethylase 6B. As to the kind of experiment: Inhibition of recombinant human JMJD3 expressed in baculovirus infected Sf9 cells using biotinylated histone H3 peptide as substrate incubated for 15 mins followed by substrate addition and measured after 60 mins by AlphaScreen assay.
For series [11], the system named is A-375. As to the kind of experiment: Cell cycle arrest in human A375 cells assessed as accumulation at G2/M phase at 40 uM incubated for 24 hrs by propidium iodide staining-based flow cytometry (reference value: 10.81%). It counts as functional. An outline of the steps:
as §1

Series [12] concerns A-375. The experiment in a line: Antiproliferative activity against human A375 cells incubated for 24 hrs by propidium iodide staining based flow cytometric analysis. The conditions noted are these: A-375, 24 h.
Series [13] addresses T1, Lysine-specific demethylase 6B. As to the kind of experiment: Inhibition of JMJD3 in human A375 cells assessed as reduction in decrease of the H3K27me2 level at 100 uM incubated for 24 hrs by Western blot analysis. It counts as cell-based. In outline:
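A375 melanoma cells treated with 100 μM compound for 4 and 24 h, then lysed and run on SDS-PAGE. Western blot on nitrocellulose was probed with anti-H3K27me2 antibody.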
On the technique in general: A western blot detects proteins with antibodies after separation by electrophoresis.

Series [14] has as its system A-375. As to the kind of experiment: Cell cycle arrest in human A375 cells assessed as accumulation at S phase at 40 uM incubated for 24 hrs by propidium iodide staining-based flow cytometry (reference value: 29.56%). It counts as functional. An outline of the steps: as §1
For series [15], the system named is A-375. As to the kind of experiment: Cell cycle arrest in human A375 cells assessed as accumulation at G2/M phase at 100 uM incubated for 24 hrs by propidium iodide staining-based flow cytometry (reference value: 10.81%). In kind it is functional. An outline of the steps:
as §1

Series [16] has as its system A-375. As to the kind of experiment: Cell cycle arrest in human A375 cells assessed as accumulation at G2/M phase at 20 uM incubated for 24 hrs by propidium iodide staining-based flow cytometry (reference value: 10.81%). In kind it is functional. An outline of the steps:
as §1

Series [17] concerns the target Lysine-specific demethylase 6A (Homo sapiens, UniProt O15550). The experiment in a line: Inhibition of UTX (unknown origin) using histone H3 peptide as substrate incubated for 30 mins followed by substrate addition by AlphaScreen assay. For orientation: In Alpha technology, singlet oxygen from a donor bead excites a nearby acceptor bead.
In series [18] the test system is A-375. As to the kind of experiment: Cell cycle arrest in human A375 cells assessed as accumulation at G2/M phase at 80 uM incubated for 24 hrs by propidium iodide staining-based flow cytometry (reference value: 10.81%). It counts as functional. In outline:
as §1

Molecules are shown by their SMILES. pIC50: −log10 of the molar value. Activity calls are given as the source filed them. The rule behind the calls is not given here.

T1 sequence (O15054 whole entry): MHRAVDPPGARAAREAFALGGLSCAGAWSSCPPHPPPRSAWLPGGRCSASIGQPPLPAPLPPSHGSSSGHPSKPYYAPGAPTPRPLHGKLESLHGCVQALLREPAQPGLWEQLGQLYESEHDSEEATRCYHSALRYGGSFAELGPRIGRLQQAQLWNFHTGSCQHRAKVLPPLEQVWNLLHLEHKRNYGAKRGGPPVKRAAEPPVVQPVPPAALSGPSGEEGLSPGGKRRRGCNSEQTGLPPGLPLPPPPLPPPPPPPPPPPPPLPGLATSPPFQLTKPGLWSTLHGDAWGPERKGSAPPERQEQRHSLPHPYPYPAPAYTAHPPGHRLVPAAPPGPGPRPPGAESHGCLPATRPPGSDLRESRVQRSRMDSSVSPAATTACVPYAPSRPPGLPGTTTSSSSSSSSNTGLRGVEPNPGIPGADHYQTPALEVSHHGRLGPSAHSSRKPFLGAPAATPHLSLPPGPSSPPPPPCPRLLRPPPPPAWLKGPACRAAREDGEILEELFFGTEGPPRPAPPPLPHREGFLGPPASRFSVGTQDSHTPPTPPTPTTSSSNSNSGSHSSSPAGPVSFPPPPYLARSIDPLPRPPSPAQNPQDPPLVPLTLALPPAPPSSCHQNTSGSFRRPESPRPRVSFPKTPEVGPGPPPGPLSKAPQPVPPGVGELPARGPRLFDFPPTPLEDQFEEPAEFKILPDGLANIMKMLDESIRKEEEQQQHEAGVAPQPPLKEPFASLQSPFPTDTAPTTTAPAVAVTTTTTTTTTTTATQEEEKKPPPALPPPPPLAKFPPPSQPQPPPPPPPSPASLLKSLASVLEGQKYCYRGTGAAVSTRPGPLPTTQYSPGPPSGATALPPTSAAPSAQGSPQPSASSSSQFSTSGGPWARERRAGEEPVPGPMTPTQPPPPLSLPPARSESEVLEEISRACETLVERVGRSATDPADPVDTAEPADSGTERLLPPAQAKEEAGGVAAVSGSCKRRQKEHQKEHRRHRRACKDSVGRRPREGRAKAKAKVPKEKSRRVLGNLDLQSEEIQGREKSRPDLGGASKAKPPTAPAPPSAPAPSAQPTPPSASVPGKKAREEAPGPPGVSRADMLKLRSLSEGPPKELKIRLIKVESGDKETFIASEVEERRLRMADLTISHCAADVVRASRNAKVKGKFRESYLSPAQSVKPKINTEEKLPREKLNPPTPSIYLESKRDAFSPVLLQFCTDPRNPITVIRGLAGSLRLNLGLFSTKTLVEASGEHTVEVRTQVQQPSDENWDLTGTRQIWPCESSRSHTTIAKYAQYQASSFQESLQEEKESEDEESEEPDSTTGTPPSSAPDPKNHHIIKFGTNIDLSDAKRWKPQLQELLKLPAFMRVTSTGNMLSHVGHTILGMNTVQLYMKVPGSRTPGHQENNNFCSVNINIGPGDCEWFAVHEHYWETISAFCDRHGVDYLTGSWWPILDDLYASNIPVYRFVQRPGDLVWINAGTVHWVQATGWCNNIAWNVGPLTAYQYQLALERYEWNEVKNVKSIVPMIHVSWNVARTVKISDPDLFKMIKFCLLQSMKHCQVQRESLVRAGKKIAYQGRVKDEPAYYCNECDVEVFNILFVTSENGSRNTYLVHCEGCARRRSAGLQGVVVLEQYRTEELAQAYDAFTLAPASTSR
Lysine-specific demethylase 6A, sequence (O15550 whole entry): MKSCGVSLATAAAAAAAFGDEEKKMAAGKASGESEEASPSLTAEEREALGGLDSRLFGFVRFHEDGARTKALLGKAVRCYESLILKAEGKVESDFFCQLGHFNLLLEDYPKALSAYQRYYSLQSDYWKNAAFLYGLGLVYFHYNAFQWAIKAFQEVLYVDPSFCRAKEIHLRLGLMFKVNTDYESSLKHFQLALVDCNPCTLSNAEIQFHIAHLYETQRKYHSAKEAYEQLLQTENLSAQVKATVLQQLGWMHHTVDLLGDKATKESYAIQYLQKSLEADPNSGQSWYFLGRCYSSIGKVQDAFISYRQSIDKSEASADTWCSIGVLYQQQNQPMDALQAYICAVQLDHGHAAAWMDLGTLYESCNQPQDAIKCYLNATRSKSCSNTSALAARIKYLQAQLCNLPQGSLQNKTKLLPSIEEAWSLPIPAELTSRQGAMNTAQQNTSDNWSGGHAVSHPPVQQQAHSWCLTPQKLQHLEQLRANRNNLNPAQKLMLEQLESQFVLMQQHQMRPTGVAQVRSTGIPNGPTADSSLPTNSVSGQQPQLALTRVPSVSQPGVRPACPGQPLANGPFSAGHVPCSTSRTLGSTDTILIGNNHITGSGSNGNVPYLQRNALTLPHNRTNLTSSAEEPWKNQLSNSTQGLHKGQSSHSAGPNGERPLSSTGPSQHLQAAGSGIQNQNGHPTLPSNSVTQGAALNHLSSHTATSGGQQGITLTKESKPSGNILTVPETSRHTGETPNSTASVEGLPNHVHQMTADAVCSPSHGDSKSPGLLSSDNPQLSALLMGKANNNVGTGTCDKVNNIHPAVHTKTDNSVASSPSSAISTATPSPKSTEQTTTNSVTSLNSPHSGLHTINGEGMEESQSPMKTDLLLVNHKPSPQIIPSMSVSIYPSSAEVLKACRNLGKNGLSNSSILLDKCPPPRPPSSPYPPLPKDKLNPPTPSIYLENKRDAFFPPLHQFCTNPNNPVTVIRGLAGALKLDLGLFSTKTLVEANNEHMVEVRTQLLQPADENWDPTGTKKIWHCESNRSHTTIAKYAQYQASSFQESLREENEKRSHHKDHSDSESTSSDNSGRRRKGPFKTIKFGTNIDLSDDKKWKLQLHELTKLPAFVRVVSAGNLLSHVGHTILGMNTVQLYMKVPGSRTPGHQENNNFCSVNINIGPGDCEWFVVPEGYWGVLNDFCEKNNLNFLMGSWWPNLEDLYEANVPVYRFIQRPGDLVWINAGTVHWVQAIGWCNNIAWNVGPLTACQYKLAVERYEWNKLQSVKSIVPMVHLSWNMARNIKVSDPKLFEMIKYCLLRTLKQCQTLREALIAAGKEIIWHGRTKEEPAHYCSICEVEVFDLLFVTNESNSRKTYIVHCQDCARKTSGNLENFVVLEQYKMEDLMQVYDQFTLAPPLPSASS

`Oc1c(F)cc(F)cc1-c1nc2ccccc2o1`: the inhibition (commonly how much of the control response was suppressed) in series [1] is 20%.

For the compound `Oc1ccccc1-c1nc2ccccc2o1`, in series [1], the inhibition turned out to be 40%.

Turning to `Oc1ccc(O)c(-c2nc3ccccc3o2)c1`, the apparent permeability coefficient (Papp) (commonly a coefficient for how fast a substance crosses the barrier) at 24 h, 500 µM in series [2] was 0.912 ×10⁻⁶ cm/s. Moreover, the Activity in series [3] stood at 47.57%; in series [4] it was 51.31%; in series [5], 16.62%; in series [6], 21.92%; in [7] it was 67.12%; in series [8], 24.14%. Further, the Activity in series [9] was 73.38%; in series [11], 14.81%; in series [14], 61.05%; in [15], 10%; in [16] it was 1.12%; in series [18], 10.96%. Besides, the results for the negative-log IC50 (pIC50) in series [10], in series [12] and in series [17] were 5.92, 4.61 and 4.59, respectively. For the same compound, the inhibition entry in series [13] is “Active”. The inhibition in series [1] is 90%.

For the compound `COc1cc2c(cc1-c1nc3ccccc3o1)OCO2`, in series [1], the inhibition result was “inactive”.

Regarding `Oc1ccccc1-c1nc2ccccc2s1`, the inhibition result in [1] was “inactive”.

For `O=C(O)c1ccc(O)c(-c2nc3ccccc3o2)c1`, in series [1], the inhibition came out at 27%.

The record behind these values is ChEMBL document CHEMBL4433220, “Identification of the 2-Benzoxazol-2-yl-phenol Scaffold as New Hit for JMJD3 Inhibition” (ACS Med Chem Lett, 2019).
